{"source": "ChEMBL document CHEMBL5724801", "about": "“EUbOPEN Chemogenomics Library - Multiplex” (2024)", "key": {"U2OS": {"tested_on": "U2OS", "assay": "Multiplex assay against U2OS", "type": "toxicity, cell-based", "conditions": "human", "how_it_was_run": "(§1)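 Live cells carried four stains from seeding: Hoechst33342, BioTracker Green Microtubule Cytoskeleton Dye, MitoTracker Red and Annexin V Alexa Fluor 680. They were imaged on a CQ1 microscope at 37°C and 5% CO2 after compound addition. Using CellPathfinder machine-learning gating, cells were split into Hoechst high-intensity objects or normal cells, normal cells into healthy, pyknosed or fragmented nuclei, and pyknosed cells into mitotic or apoptotic; tubulin, mitochondrial-mass and membrane-permeability phenotypes are per cents of healthy-nucleus cells.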"}, "Fibroblast": {"tested_on": "Fibroblast", "assay": "Multiplex assay against human fibroblast", "type": "toxicity, cell-based", "how_it_was_run": "as §1"}, "[1]": {"conditions": "12 h, 1 µM, compound concentration 1 uM"}, "[2]": {"conditions": "12 h, 10 µM, compound concentration 10 uM"}, "[3]": {"conditions": "24 h, 1 µM, compound concentration 1 uM"}, "[4]": {"conditions": "24 h, 10 µM, compound concentration 10 uM"}, "[5]": {"conditions": "48 h, 1 µM, compound concentration 1 uM"}, "[6]": {"conditions": "48 h, 10 µM, compound concentration 10 uM"}}, "note": "Where “and” joins values, the source holds several entries; their conditions need not be identical. Equal values may be shown once.", "data": [{"smiles": "CN1CCN(c2cc(-c3ccccc3)nc(N)n2)CC1", "values": [{"measurement": "Population Apoptotic (%)", "setting": "U2OS; [1]", "value": "80% and 62%"}, {"measurement": "Population Fragmented Nuclei (%)", "setting": "U2OS; [1]", "value": "32% and 17%"}, {"measurement": "Population Healthy Nuclei (%)", "setting": "U2OS; [1]", "value": "61% and 76%"}, {"measurement": "Population Hoechst High Intensity Objects (%)", "setting": "U2OS; [1]", "value": "2% and 1%"}, {"measurement": "Population Membrane Permeable-Phenotype (%)", "setting": "U2OS; [1]", "value": "5% and 7%"}, {"measurement": "Population Mitochondria Different-Phenotype (%)", "setting": "U2OS; [1]", "value": "2% and 5%"}, {"measurement": "Population Mitotic Cells (%)", "setting": "U2OS; [1]", "value": "20% and 37%"}, {"measurement": "Population Normal (%)", "setting": "U2OS; [1]", "value": "97% and 98%"}, {"measurement": "Population Pyknosed Nuclei (%)", "setting": "U2OS; [1]", "value": "6% and 5%"}, {"measurement": "Population Tubulin-Different-Phenotype (%)", "setting": "U2OS; [1]", "value": "2% and 11%"}, {"measurement": "Total Cell Count", "setting": "U2OS; [1]", "value": "235 and 141"}, {"measurement": "Population Apoptotic (%)", "setting": "U2OS; [2]", "value": "86% and 73%"}, {"measurement": "Population Healthy Nuclei (%)", "setting": "U2OS; [2]", "value": "63% and 80%"}, {"measurement": "Population Hoechst High Intensity Objects (%)", "setting": "U2OS; [2]", "value": "0% and 1%"}, {"measurement": "Population Membrane Permeable-Phenotype (%)", "setting": "U2OS; [2]", "value": "5% and 10%"}, {"measurement": "Population Mitochondria Different-Phenotype (%)", "setting": "U2OS; [2]", "value": 3, "unit": "%"}, {"measurement": "Population Mitotic Cells (%)", "setting": "U2OS; [2]", "value": "13% and 26%"}, {"measurement": "Population Normal (%)", "setting": "U2OS; [2]", "value": "99% and 98%"}, {"measurement": "Population Pyknosed Nuclei (%)", "setting": "U2OS; [2]", "value": "6% and 10%"}, {"measurement": "Population Tubulin-Different-Phenotype (%)", "setting": "U2OS; [2]", "value": "3% and 7%"}, {"measurement": "Total Cell Count", "setting": "U2OS; [2]", "value": "252 and 139"}, {"measurement": "Population Apoptotic (%)", "setting": "U2OS; [3]", "value": "86% and 80%"}, {"measurement": "Population Fragmented Nuclei (%)", "setting": "U2OS; [3]", "value": "25% and 21%"}, {"measurement": "Population Healthy Nuclei (%)", "setting": "U2OS; [3]", "value": "65% and 73%"}, {"measurement": "Population Hoechst High Intensity Objects (%)", "setting": "U2OS; [3]", "value": 1, "unit": "%"}, {"measurement": "Population Membrane Permeable-Phenotype (%)", "setting": "U2OS; [3]", "value": "7% and 6%"}, {"measurement": "Population Mitochondria Different-Phenotype (%)", "setting": "U2OS; [3]", "value": 1, "unit": "%"}, {"measurement": "Population Mitotic Cells (%)", "setting": "U2OS; [3]", "value": "13% and 20%"}, {"measurement": "Population Normal (%)", "setting": "U2OS; [3]", "value": 98, "unit": "%"}, {"measurement": "Population Pyknosed Nuclei (%)", "setting": "U2OS; [3]", "value": "8% and 5%"}, {"measurement": "Population Tubulin-Different-Phenotype (%)", "setting": "U2OS; [3]", "value": "4% and 9%"}, {"measurement": "Total Cell Count", "setting": "U2OS; [3]", "value": "278 and 177"}, {"measurement": "Population Apoptotic (%)", "setting": "U2OS; [4]", "value": "100% and 81%"}, {"measurement": "Population Fragmented Nuclei (%)", "setting": "U2OS; [4]", "value": "23% and 12%"}, {"measurement": "Population Healthy Nuclei (%)", "setting": "U2OS; [4]", "value": "69% and 80%"}, {"measurement": "Population Hoechst High Intensity Objects (%)", "setting": "U2OS; [4]", "value": "1% and 2%"}, {"measurement": "Population Membrane Permeable-Phenotype (%)", "setting": "U2OS; [4]", "value": "9% and 4%"}, {"measurement": "Population Mitochondria Different-Phenotype (%)", "setting": "U2OS; [4]", "value": "3% and 4%"}, {"measurement": "Population Mitotic Cells (%)", "setting": "U2OS; [4]", "value": "0% and 18%"}, {"measurement": "Population Normal (%)", "setting": "U2OS; [4]", "value": "98% and 97%"}, {"measurement": "Population Pyknosed Nuclei (%)", "setting": "U2OS; [4]", "value": 6, "unit": "%"}, {"measurement": "Population Tubulin-Different-Phenotype (%)", "setting": "U2OS; [4]", "value": "7% and 2%"}, {"measurement": "Total Cell Count", "setting": "U2OS; [4]", "value": "287 and 166"}, {"measurement": "Population Apoptotic (%)", "setting": "U2OS; [5]", "value": "83% and 69%"}, {"measurement": "Population Fragmented Nuclei (%)", "setting": "U2OS; [5]", "value": "21% and 19%"}, {"measurement": "Population Healthy Nuclei (%)", "setting": "U2OS; [5]", "value": "69% and 75%"}, {"measurement": "Population Hoechst High Intensity Objects (%)", "setting": "U2OS; [5]", "value": "2% and 3%"}, {"measurement": "Population Membrane Permeable-Phenotype (%)", "setting": "U2OS; [5]", "value": 5, "unit": "%"}, {"measurement": "Population Mitochondria Different-Phenotype (%)", "setting": "U2OS; [5]", "value": "1% and 2%"}, {"measurement": "Population Mitotic Cells (%)", "setting": "U2OS; [5]", "value": "16% and 30%"}, {"measurement": "Population Normal (%)", "setting": "U2OS; [5]", "value": "97% and 96%"}, {"measurement": "Population Pyknosed Nuclei (%)", "setting": "U2OS; [5]", "value": "9% and 5%"}, {"measurement": "Population Tubulin-Different-Phenotype (%)", "setting": "U2OS; [5]", "value": "2% and 7%"}, {"measurement": "Total Cell Count", "setting": "U2OS; [5]", "value": "409 and 267"}, {"measurement": "Population Apoptotic (%)", "setting": "U2OS; [6]", "value": "100% and 88%"}, {"measurement": "Population Fragmented Nuclei (%)", "setting": "U2OS; [6]", "value": "19% and 11%"}, {"measurement": "Population Healthy Nuclei (%)", "setting": "U2OS; [6]", "value": "71% and 78%"}, {"measurement": "Population Hoechst High Intensity Objects (%)", "setting": "U2OS; [6]", "value": 1, "unit": "%"}, {"measurement": "Population Membrane Permeable-Phenotype (%)", "setting": "U2OS; [6]", "value": "5% and 2%"}, {"measurement": "Population Mitochondria Different-Phenotype (%)", "setting": "U2OS; [6]", "value": 3, "unit": "%"}, {"measurement": "Population Mitotic Cells (%)", "setting": "U2OS; [6]", "value": "0% and 12%"}, {"measurement": "Population Normal (%)", "setting": "U2OS; [6]", "value": 98, "unit": "%"}, {"measurement": "Population Pyknosed Nuclei (%)", "setting": "U2OS; [6]", "value": "8% and 10%"}, {"measurement": "Population Tubulin-Different-Phenotype (%)", "setting": "U2OS; [6]", "value": "6% and 1%"}, {"measurement": "Total Cell Count", "setting": "U2OS; [6]", "value": "420 and 254"}, {"measurement": "Population Apoptotic (%)", "setting": "Fibroblast; [1]", "value": "47% and 37%"}, {"measurement": "Population Fragmented Nuclei (%)", "setting": "Fibroblast; [1]", "value": "15% and 28%"}, {"measurement": "Population Healthy Nuclei (%)", "setting": "Fibroblast; [1]", "value": "68% and 45%"}, {"measurement": "Population Hoechst High Intensity Objects (%)", "setting": "Fibroblast; [1]", "value": "2% and 5%"}, {"measurement": "Population Membrane Permeable-Phenotype (%)", "setting": "Fibroblast; [1]", "value": "1% and 11%"}, {"measurement": "Population Mitochondria Different-Phenotype (%)", "setting": "Fibroblast; [1]", "value": "10% and 11%"}, {"measurement": "Population Mitotic Cells (%)", "setting": "Fibroblast; [1]", "value": "52% and 62%"}, {"measurement": "Population Normal (%)", "setting": "Fibroblast; [1]", "value": "97% and 94%"}, {"measurement": "Population Pyknosed Nuclei (%)", "setting": "Fibroblast; [1]", "value": "15% and 26%"}, {"measurement": "Population Tubulin-Different-Phenotype (%)", "setting": "Fibroblast; [1]", "value": "25% and 66%"}, {"measurement": "Total Cell Count", "setting": "Fibroblast; [1]", "value": "135 and 97"}, {"measurement": "Population Apoptotic (%)", "setting": "Fibroblast; [2]", "value": "48% and 36%"}, {"measurement": "Population Fragmented Nuclei (%)", "setting": "Fibroblast; [2]", "value": "16% and 40%"}, {"measurement": "Population Healthy Nuclei (%)", "setting": "Fibroblast; [2]", "value": "67% and 36%"}, {"measurement": "Population Hoechst High Intensity Objects (%)", "setting": "Fibroblast; [2]", "value": "2% and 7%"}, {"measurement": "Population Membrane Permeable-Phenotype (%)", "setting": "Fibroblast; [2]", "value": "0% and 10%"}, {"measurement": "Population Mitochondria Different-Phenotype (%)", "setting": "Fibroblast; [2]", "value": "6% and 12%"}, {"measurement": "Population Mitotic Cells (%)", "setting": "Fibroblast; [2]", "value": "51% and 64%"}, {"measurement": "Population Normal (%)", "setting": "Fibroblast; [2]", "value": "97% and 92%"}, {"measurement": "Population Pyknosed Nuclei (%)", "setting": "Fibroblast; [2]", "value": "15% and 22%"}, {"measurement": "Population Tubulin-Different-Phenotype (%)", "setting": "Fibroblast; [2]", "value": "44% and 67%"}, {"measurement": "Total Cell Count", "setting": "Fibroblast; [2]", "value": "216 and 118"}, {"measurement": "Population Apoptotic (%)", "setting": "Fibroblast; [3]", "value": "75% and 47%"}, {"measurement": "Population Fragmented Nuclei (%)", "setting": "Fibroblast; [3]", "value": "17% and 36%"}, {"measurement": "Population Healthy Nuclei (%)", "setting": "Fibroblast; [3]", "value": "65% and 44%"}, {"measurement": "Population Hoechst High Intensity Objects (%)", "setting": "Fibroblast; [3]", "value": 2, "unit": "%"}, {"measurement": "Population Membrane Permeable-Phenotype (%)", "setting": "Fibroblast; [3]", "value": "1% and 8%"}, {"measurement": "Population Mitochondria Different-Phenotype (%)", "setting": "Fibroblast; [3]", "value": "3% and 8%"}, {"measurement": "Population Mitotic Cells (%)", "setting": "Fibroblast; [3]", "value": "25% and 52%"}, {"measurement": "Population Normal (%)", "setting": "Fibroblast; [3]", "value": 97, "unit": "%"}, {"measurement": "Population Pyknosed Nuclei (%)", "setting": "Fibroblast; [3]", "value": "16% and 18%"}, {"measurement": "Population Tubulin-Different-Phenotype (%)", "setting": "Fibroblast; [3]", "value": "19% and 50%"}, {"measurement": "Total Cell Count", "setting": "Fibroblast; [3]", "value": "145 and 106"}]}]}
